For assay [1], the target named is G2/mitotic-specific cyclin-B1 (Homo sapiens) (UniProt P14635). As to the kind of experiment: Inhibition of Cyclin B1 phosphorylation at Ser147 residue in human HepG2 cells at cytotoxic IC100 measured after 24 hrs by Western blot method. In kind it is cell-based. On the technique in general: A western blot detects proteins with antibodies after separation by electrophoresis.

In assay [2] the test system is HCT-116. Nature of the assay: Cytotoxicity against human HCT116 cells assessed as growth inhibition after 72 hrs by SRB assay. In kind it is functional, cell-based. To be noted: HCT-116, 72 h. The method in brief:
(§1)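 Cells seeded at 2000–3000 per well and grown 24 h at 37C, then treated in triplicate with compounds dissolved in DMSO over a 40–0.3 range for 72 h. Cells were fixed with 10% TCA for 1 h, stained with 0.4% SRB in 1% acetic acid, washed with 1% acetic acid and air-dried. Bound dye was solubilized in 10 mM Tris base and read at 515 nm. % inhibition and IC50 were calculated against DMSO-only controls.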
A general note: In SRB staining, fixed cells bind dye roughly in proportion to their protein.

Assay [3] deals with HepG2. Nature of the assay: Induction of apoptosis in human HepG2 cells assessed as decrease in CDK expression level at cytotoxic IC100 measured after 24 hrs by Western blot method. It counts as functional. Further details: scale not given: the % may be the effect or the level left.
In assay [4] the test system is Huh-7. As to the kind of experiment: Growth inhibition of human HuH7 cells at cytotoxic IC100 measured every 10 mins for first 24 hrs and every 30 mins for remaining 48 hrs by RT-CES analysis. In kind it is functional, cell-based.
Assay [5] has as its system SNU-475. As to the kind of experiment: Induction of apoptosis in human SNU475 cells assessed as accumulation at subG1 phase at cytotoxic IC100 measured after 72 hrs by propidium iodide staining based flow cytometry. It counts as functional, cell-based. The method in brief: (§2)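 After 24, 48 and 72 h, cells were fixed in ice-cold 70% ethanol for 3 h, stained with propidium iodide, and cell-cycle distribution was read on a MUSE Cell Analyzer.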
In general terms: A flow cytometer gives signals particle by particle.

Assay [6] deals with Huh-7. Nature of the assay: Cytotoxicity against human HuH7 cells assessed as growth inhibition after 72 hrs by SRB assay. In kind it is functional, cell-based. To be noted: Huh-7, 72 h. A digest of the protocol:
as §1

Assay [7] addresses T1, Retinoblastoma-associated protein (Homo sapiens) (UniProt P06400).
T1 sequence (whole entry): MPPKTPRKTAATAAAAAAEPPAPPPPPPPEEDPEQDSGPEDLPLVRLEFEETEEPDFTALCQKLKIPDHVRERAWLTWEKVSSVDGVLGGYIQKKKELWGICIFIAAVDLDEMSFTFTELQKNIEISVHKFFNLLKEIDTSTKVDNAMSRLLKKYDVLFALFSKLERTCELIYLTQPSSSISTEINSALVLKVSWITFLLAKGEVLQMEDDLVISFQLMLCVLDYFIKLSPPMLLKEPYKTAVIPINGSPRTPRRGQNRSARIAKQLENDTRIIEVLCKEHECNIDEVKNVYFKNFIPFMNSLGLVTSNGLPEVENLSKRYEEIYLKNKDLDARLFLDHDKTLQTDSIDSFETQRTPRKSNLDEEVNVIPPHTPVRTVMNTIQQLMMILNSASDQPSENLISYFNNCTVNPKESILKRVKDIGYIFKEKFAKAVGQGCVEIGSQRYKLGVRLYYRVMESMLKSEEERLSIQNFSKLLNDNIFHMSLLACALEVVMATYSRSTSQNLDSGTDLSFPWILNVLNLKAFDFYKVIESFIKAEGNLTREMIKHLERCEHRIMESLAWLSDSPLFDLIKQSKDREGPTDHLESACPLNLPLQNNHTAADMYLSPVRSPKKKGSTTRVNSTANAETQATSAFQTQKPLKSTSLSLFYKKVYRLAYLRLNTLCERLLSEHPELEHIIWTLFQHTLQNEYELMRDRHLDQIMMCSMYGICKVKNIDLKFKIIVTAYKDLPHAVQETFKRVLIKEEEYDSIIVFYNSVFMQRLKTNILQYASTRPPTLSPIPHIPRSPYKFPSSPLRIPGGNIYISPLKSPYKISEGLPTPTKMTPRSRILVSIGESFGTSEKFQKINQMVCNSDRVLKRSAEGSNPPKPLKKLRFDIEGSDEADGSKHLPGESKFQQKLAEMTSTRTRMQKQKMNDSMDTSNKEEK
As to the kind of experiment: Inhibition of retinoblastoma phosphorylation in human SNU475 cells at cytotoxic IC100 measured after 24 hrs by Western blot method. In kind it is cell-based.

In assay [8] the test system is HepG2. Nature of the assay: Induction of apoptosis in human HepG2 cells assessed as condensed nuclei at cytotoxic IC100 measured after 72 hrs by light microscopic method. It counts as functional, cell-based.
Assay [9] deals with SNU-475. As to the kind of experiment: Induction of apoptosis in human SNU475 cells assessed as condensed nuclei at cytotoxic IC100 measured after 48 hrs by DAPI/Annexin-V-Fluos staining based fluorescent microscopic method. In kind it is functional, cell-based. A digest of the protocol: (§3)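 Cells on coverslips were treated after 24 h in culture and stained 48 h later with Annexin-V-Fluos plus DAPI nuclear stain. Cells were then examined by fluorescence microscopy for Annexin V-positive cells with condensed nuclei.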

The subject of assay [10] is MRC5. As to the kind of experiment: Cytotoxicity against human MRC5 cells assessed as growth inhibition after 72 hrs by SRB assay. It counts as cell-based. A digest of the protocol: as §1
In assay [11] the test system is SNU-475. As to the kind of experiment: Induction of apoptosis in human SNU475 cells assessed as accumulation at G2/M phase at cytotoxic IC100 measured after 48 hrs by propidium iodide staining based flow cytometry. In kind it is functional, cell-based. The method in brief:
as §2

Assay [12] has as its system HepG2. Nature of the assay: Induction of apoptosis in human HepG2 cells assessed as PARP cleavage at cytotoxic IC100 measured after 24 hrs by Western blot method. In kind it is functional, cell-based.
For assay [13], the system named is HepG2. As to the kind of experiment: Increase in p21 protein expression in human HepG2 cells at cytotoxic IC100 measured after 24 hrs by Western blot method relative to control. In kind it is functional.
Assay [14] concerns MCF-12A. Nature of the assay: Cytotoxicity against human MCF12A cells assessed as growth inhibition after 72 hrs by SRB assay. In kind it is cell-based. The method in brief: as §1
The target in assay [15] is T1, Retinoblastoma-associated protein (Homo sapiens). As to the kind of experiment: Inhibition of retinoblastoma phosphorylation in human HepG2 cells at cytotoxic IC100 measured after 24 hrs by Western blot method. In kind it is cell-based.
Assay [16] concerns SNU-475. As to the kind of experiment: Induction of apoptosis in human SNU475 cells assessed as condensed nuclei at cytotoxic IC100 measured after 72 hrs by light microscopic method. It counts as functional, cell-based.
Assay [17] concerns Mahlavu. As to the kind of experiment: Growth inhibition of human Mahlavu cells at cytotoxic IC100 measured every 10 mins for first 24 hrs and every 30 mins for remaining 48 hrs by RT-CES analysis. In kind it is functional, cell-based.
Assay [18] concerns MCF7. Nature of the assay: Cytotoxicity against human MCF7 cells assessed as growth inhibition after 72 hrs by SRB assay. To be noted: MCF7, 72 h. It counts as functional, cell-based. The method in brief:
as §1

Assay [19] has as its system HepG2. Nature of the assay: Cytotoxicity against human HepG2 cells assessed as growth inhibition after 72 hrs by SRB assay. It counts as functional, cell-based. The note with it: HepG2, 72 h. The method in brief:
as §1

Assay [20] deals with HepG2. Nature of the assay: Induction of apoptosis in human HepG2 cells assessed as condensed nuclei at cytotoxic IC100 measured after 48 hrs by DAPI/Annexin-V-Fluos staining based fluorescent microscopic method. In kind it is functional, cell-based. A digest of the protocol:
as §3

Assay [21] deals with HepG2. As to the kind of experiment: Induction of apoptosis in human HepG2 cells assessed as accumulation at G2/M phase at cytotoxic IC100 measured after 48 hrs by propidium iodide staining based flow cytometry. In kind it is functional, cell-based. The method in brief: as §2
In assay [22] the test system is SNU-475. As to the kind of experiment: Induction of apoptosis in human SNU475 cells assessed as PARP cleavage at cytotoxic IC100 measured after 24 hrs by Western blot method. It counts as functional, cell-based.
In assay [23] the test system is SNU-475. Nature of the assay: Growth inhibition of human SNU475 cells at cytotoxic IC100 measured every 10 mins for first 24 hrs and every 30 mins for remaining 48 hrs by RT-CES analysis. In kind it is functional, cell-based.
Assay [24] relates to SNU-475. Nature of the assay: Cytotoxicity against human SNU475 cells assessed as growth inhibition after 72 hrs by SRB assay. In kind it is functional, cell-based. The note with it: SNU-475, 72 h. The method in brief:
as §1

Assay [25] is filed under the species Homo sapiens. Nature of the assay: Inhibition of tubulin polymerization (unknown origin).
For assay [26], the system named is HepG2. As to the kind of experiment: Induction of apoptosis in human HepG2 cells assessed as decrease in cyclin B1 protein expression level at cytotoxic IC100 measured after 24 hrs by Western blot method. In kind it is functional, cell-based.
Assay [27] concerns HepG2. Nature of the assay: Induction of apoptosis in human HepG2 cells assessed as accumulation at subG1 phase at cytotoxic IC100 measured after 72 hrs by propidium iodide staining based flow cytometry. In kind it is functional, cell-based. A digest of the protocol:
as §2

Assay [28] concerns SNU-475. Nature of the assay: Increase in p21 protein expression in human SNU475 cells at cytotoxic IC100 measured after 24 hrs by Western blot method relative to control. It counts as functional.
Assay [29] has as its system SNU-475. As to the kind of experiment: Induction of apoptosis in human SNU475 cells assessed as decrease in CDK expression level at cytotoxic IC100 measured after 24 hrs by Western blot method. In kind it is functional, cell-based.
For assay [30], the system named is Mahlavu. As to the kind of experiment: Cytotoxicity against human Mahlavu cells assessed as growth inhibition after 72 hrs by SRB assay. It counts as functional, cell-based. A digest of the protocol:
as §1

The subject of assay [31] is HepG2. As to the kind of experiment: Growth inhibition of human HepG2 cells at cytotoxic IC100 measured every 10 mins for first 24 hrs and every 30 mins for remaining 48 hrs by RT-CES analysis. It counts as functional, cell-based.

Structures are written as SMILES. Activity calls are given as the source filed them. The calls are words filed in the database; no cut-off is given here.

G2/mitotic-specific cyclin-B1 (Homo sapiens), sequence (P14635 whole entry): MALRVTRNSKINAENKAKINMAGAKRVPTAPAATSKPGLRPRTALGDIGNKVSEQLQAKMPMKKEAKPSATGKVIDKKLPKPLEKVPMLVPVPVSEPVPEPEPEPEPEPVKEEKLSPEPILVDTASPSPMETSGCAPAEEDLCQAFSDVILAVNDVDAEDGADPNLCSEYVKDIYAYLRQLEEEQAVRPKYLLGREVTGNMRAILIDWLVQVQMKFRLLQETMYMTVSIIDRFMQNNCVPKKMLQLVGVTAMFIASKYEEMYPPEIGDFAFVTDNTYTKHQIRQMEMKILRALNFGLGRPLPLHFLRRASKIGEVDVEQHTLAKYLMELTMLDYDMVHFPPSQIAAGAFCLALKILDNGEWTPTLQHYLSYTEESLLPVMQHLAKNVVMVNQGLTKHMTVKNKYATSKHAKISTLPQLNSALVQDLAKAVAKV

On to `COc1ccc(OC)c(C(=O)/C=C/c2cn(-c3ccccc3)nc2-c2ccncc2)c1`, for which the inhibition (in general, the change of the read-out against control, counted positive when it falls) in [1] was found to be 50%. Also, the concentration for half-maximal inhibition (IC50) – broadly, the concentration at which inhibition is half-maximal – was 0.9 µM in assay [2]; 1.7 µM in [6]; 3.1 µM in assay [10] (Homo sapiens, MRC5, 72 h, read-out: IC50); 3 µM in assay [14]; 1.4 µM in assay [18]; 4.8 µM in [19]. The concentration for half-maximal inhibition (IC50) worked out at 2 µM in assay [24] and 1.6 µM in [30]. Further, the Activity in [3] stood at 50%. Besides, the “growth inhibition (GI)” value in assay [4], in assay [17], in [23] and in assay [31] was “Active” throughout. The outcome in assay [5], in assay [8], in assay [9], in assay [11], in assay [12] and in assay [16] was Active. Moreover, the outcome in [20], in assay [21], in [22], in assay [26], in assay [27] and in assay [29] was Active. In addition, the inhibition result in assay [7] and in assay [15] was “Active” throughout. In addition, the entries for the “fold change (FC)” value in assay [13] and in [28] were 5 - 6 and 2, respectively. In [25], the inhibition entry was “inactive”.
As for `COc1cc(OC)c(C(=O)/C=C/c2cn(-c3ccccc3)nc2-c2ccncc2)c(OC)c1`, the IC50 is 0.6 µM in [2]; 2.6 µM in [6]; “Non-Toxic” in assay [10] (mrc5); 8.2 µM in assay [14]; 1.6 µM in [18]; 1.7 µM in assay [19]. The IC50 in [24] was found to be 1.4 µM; in [30], 1.1 µM. For the same compound, the “growth inhibition (GI)” value in [4], in [17], in assay [23] and in assay [31] was “Active” in each case. Besides, the outcome in [8], in [9], in [12], in assay [16], in [20] and in [22] was Active. Further, the inhibition entry in assay [25] was “inactive”.
Turning to `COc1ccc(OC)c(C(=O)/C=C/c2cn(-c3ccccc3)nc2-c2ccc3c(c2)OCO3)c1`, the IC50 stood at 1.3 µM in assay [2], 6.1 µM in assay [6] and 5.8 µM in assay [18]. In addition, in [25], the inhibition entry is “inactive”.
`O=C(/C=C/c1cn(-c2ccccc2)nc1-c1ccncc1)c1cc[nH]c1`: the 50% inhibitory concentration (IC50) in [2] worked out at 15.7 µM; in assay [6] it was 28.8 µM; in [18], 13.6 µM. In addition, the inhibition entry in assay [25] is “inactive”.
`O=C(/C=C/c1cn(-c2ccccc2)nc1-c1ccncc1)c1ccsc1`: the 50% inhibitory concentration (IC50) in assay [2] was found to be 1.1 µM; in assay [6] it was 2.2 µM; in assay [18], 1.5 µM. Further, the inhibition result in assay [25] is “inactive”.
For `O=C(/C=C/c1cn(-c2ccccc2)nc1-c1ccc2c(c1)OCO2)c1ccc2c(c1)OCO2`, the figures for the IC50 in [2], in assay [6] and in [18] were 27.2 µM, 9.9 µM and 17.5 µM, respectively. Further, in assay [25], the inhibition entry is “inactive”.

Values taken from ChEMBL document CHEMBL4004857, “Synthesis and biological evaluation of novel pyrazolic chalcone derivatives as novel hepatocellular carcinoma therapeutics” (Eur J Med Chem, 2017).
